Assays:
[1] = Biodistribution in adrenal medulla of mongrel dog assessed per organ at 1.29 x 10^-6 mol, iv measured after 2 hrs; format: ADME, organism-based, Canis lupus familiaris; settings: in vivo
Summary of the method: (§1)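 Radioiodinated ([123I] or [131I]) 6-iododopamine in water or saline, used within 30 min of preparation. Given iv at 1.29 × 10^-6 mol/dog; one dog per time point, killed at 2 or 24 h. Large organs counted as three samples and averaged; adrenals and thyroid taken intact and counted. Expressed as % dose/organ.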

Kidney [2] = test: Biodistribution in kidney of mouse assessed per organ at 8 to 11 x 10^-8 mol, iv measured after 240 mins; format: ADME, organism-based; settings: in vivo, 4 h
Summary of the method: (§2)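 [131I]- or [123I]-6-iododopamine in water or saline, used within 30 min of preparation. Injected iv at 8-11 × 10^-8 mol/mouse. Mice killed by ether overdose at 5-240 min; 3-10 mice per time point. Tissue radioactivity expressed as % dose/organ ± SD.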

Mus musculus [3] = test: Biodistribution in adrenal gland of mouse assessed per organ at 8 to 11 x 10^-8 mol, iv measured after 240 mins; format: ADME, organism-based; settings: in vivo, 4 h; summary of the method: as §2
Mus musculus [4] = test: Biodistribution in thyroid gland of mouse assessed per organ at 8 to 11 x 10^-8 mol, iv measured after 5 mins; format: ADME, organism-based; settings: in vivo
Summary of the method: (§3)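 Tracer labelled with either 123I or 131I, in water or saline, used within 30 min of preparation. Mice dosed iv at 8-11 × 10^-8 mol/mouse and killed by ether overdose. Organs counted as % dose/organ ± SD, n = 3-10 mice per time point.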

Liver [5] = test: Biodistribution in liver of mouse assessed per organ at 8 to 11 x 10^-8 mol, iv measured after 30 mins; format: ADME, organism-based; settings: in vivo, 0.5 h; summary of the method: as §2
[6] = Biodistribution in adrenal cortex of mongrel dog assessed per organ at 1.29 x 10^-6 mol, iv measured after 24 hrs; format: ADME, organism-based, Canis lupus familiaris; settings: in vivo; summary of the method: as §1
[7] = Biodistribution in kidney of mongrel dog assessed per organ at 1.29 x 10^-6 mol, iv measured after 2 hrs; format: ADME, organism-based, Canis lupus familiaris; settings: in vivo; summary of the method: as §1
Mus musculus [8] = test: Biodistribution in thyroid gland of mouse assessed per organ at 8 to 11 x 10^-8 mol, iv measured after 240 mins; format: ADME, organism-based; settings: in vivo, 4 h; summary of the method: as §3
Kidney [9] = test: Biodistribution in kidney of mouse assessed per organ at 8 to 11 x 10^-8 mol, iv measured after 15 mins; format: ADME, organism-based; settings: in vivo, 0.25 h; summary of the method: as §2
Liver [10] = test: Biodistribution in liver of mouse assessed per organ at 8 to 11 x 10^-8 mol, iv measured after 5 mins; format: ADME, organism-based; settings: in vivo; summary of the method: as §2
[11] = Biodistribution in kidney of mongrel dog assessed per organ at 1.29 x 10^-6 mol, iv measured after 24 hrs; format: ADME, organism-based, Canis lupus familiaris; settings: in vivo; summary of the method: as §1
Mus musculus [12] = test: Biodistribution in adrenal gland of mouse assessed per organ at 8 to 11 x 10^-8 mol, iv measured after 30 mins; format: ADME, organism-based; settings: in vivo, 0.5 h; summary of the method: as §2
Mus musculus [13] = test: Biodistribution in adrenal gland of mouse assessed per organ at 8 to 11 x 10^-8 mol, iv measured after 120 mins; format: ADME, organism-based; settings: in vivo, 2 h; summary of the method: as §2
Mus musculus [14] = test: Biodistribution in thyroid gland of mouse assessed per organ at 8 to 11 x 10^-8 mol, iv measured after 120 mins; format: ADME, organism-based; settings: in vivo, 2 h; summary of the method: as §3
Liver [15] = test: Biodistribution in liver of mongrel dog assessed per organ at 1.29 x 10^-6 mol, iv measured after 2 hrs; format: ADME, organism-based, Canis lupus familiaris; settings: in vivo; summary of the method: as §1
Liver [16] = test: Biodistribution in liver of mouse assessed per organ at 8 to 11 x 10^-8 mol, iv measured after 60 mins; format: ADME, organism-based; settings: in vivo, 1 h; summary of the method: as §2
Mus musculus [17] = test: Biodistribution in thyroid gland of mouse assessed per organ at 8 to 11 x 10^-8 mol, iv measured after 60 mins; format: ADME, organism-based; settings: in vivo, 1 h; summary of the method: as §3
Liver [18] = test: Biodistribution in liver of mouse assessed per organ at 8 to 11 x 10^-8 mol, iv measured after 120 mins; format: ADME, organism-based; settings: in vivo, 2 h; summary of the method: as §2
Kidney [19] = test: Biodistribution in kidney of mouse assessed per organ at 8 to 11 x 10^-8 mol, iv measured after 5 mins; format: ADME, organism-based; settings: in vivo; summary of the method: as §2
Liver [20] = test: Biodistribution in liver of mongrel dog assessed per organ at 1.29 x 10^-6 mol, iv measured after 24 hrs; format: ADME, organism-based, Canis lupus familiaris; settings: in vivo; summary of the method: as §1
Mus musculus [21] = test: Biodistribution in adrenal gland of mouse assessed per organ at 8 to 11 x 10^-8 mol, iv measured after 60 mins; format: ADME, organism-based; settings: in vivo, 1 h; summary of the method: as §2
Kidney [22] = test: Biodistribution in kidney of mouse assessed per organ at 8 to 11 x 10^-8 mol, iv measured after 30 mins; format: ADME, organism-based; settings: in vivo, 0.5 h; summary of the method: as §2
Liver [23] = test: Biodistribution in liver of mouse assessed per organ at 8 to 11 x 10^-8 mol, iv measured after 240 mins; format: ADME, organism-based; settings: in vivo, 4 h; summary of the method: as §2
Mus musculus [24] = test: Biodistribution in thyroid gland of mouse assessed per organ at 8 to 11 x 10^-8 mol, iv measured after 30 mins; format: ADME, organism-based; settings: in vivo, 0.5 h; summary of the method: as §3
[25] = Biodistribution in thyroid gland of mongrel dog assessed per organ at 1.29 x 10^-6 mol, iv measured after 2 hrs; format: ADME, organism-based, Canis lupus familiaris; settings: in vivo
Summary of the method: (§4)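 Radioiodine-labelled tracer given at 1.29 × 10^-6 mol/dog. One dog per time point, killed at 2 or 24 h. Thyroids and other small organs were taken intact and counted. Large organs were sampled three times and averaged. Result given as % dose/organ.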

[26] = Biodistribution in adrenal cortex of mongrel dog assessed per organ at 1.29 x 10^-6 mol, iv measured after 2 hrs; format: ADME, organism-based, Canis lupus familiaris; settings: in vivo; summary of the method: as §1
Kidney [27] = test: Biodistribution in kidney of mouse assessed per organ at 8 to 11 x 10^-8 mol, iv measured after 120 mins; format: ADME, organism-based; settings: in vivo, 2 h; summary of the method: as §2
Mus musculus [28] = test: Biodistribution in thyroid gland of mouse assessed per organ at 8 to 11 x 10^-8 mol, iv measured after 15 mins; format: ADME, organism-based; settings: in vivo, 0.25 h; summary of the method: as §3
[29] = Biodistribution in adrenal medulla of mongrel dog assessed per organ at 1.29 x 10^-6 mol, iv measured after 24 hrs; format: ADME, organism-based, Canis lupus familiaris; settings: in vivo; summary of the method: as §1
Mus musculus [30] = test: Biodistribution in adrenal gland of mouse assessed per organ at 8 to 11 x 10^-8 mol, iv measured after 15 mins; format: ADME, organism-based; settings: in vivo, 0.25 h; summary of the method: as §2
[31] = Biodistribution in thyroid gland of mongrel dog assessed per organ at 1.29 x 10^-6 mol, iv measured after 24 hrs; format: ADME, organism-based, Canis lupus familiaris; settings: in vivo; summary of the method: as §4
Kidney [32] = test: Biodistribution in kidney of mouse assessed per organ at 8 to 11 x 10^-8 mol, iv measured after 60 mins; format: ADME, organism-based; settings: in vivo, 1 h; summary of the method: as §2
Mus musculus [33] = test: Biodistribution in adrenal gland of mouse assessed per organ at 8 to 11 x 10^-8 mol, iv measured after 5 mins; format: ADME, organism-based; settings: in vivo; summary of the method: as §2
Liver [34] = test: Biodistribution in liver of mouse assessed per organ at 8 to 11 x 10^-8 mol, iv measured after 15 mins; format: ADME, organism-based; settings: in vivo, 0.25 h; summary of the method: as §2

Compound `Br.NCCc1cc(O)c(O)cc1[123I]` has a Drug uptake [1] of 0.0062 %ID, a Drug uptake (Kidney [2]) of 0.79 %ID and a Drug uptake (Mus musculus [3]) of 0.012 %ID. It also gave a Drug uptake (Mus musculus [4]) of 0.094 %ID, a Drug uptake (Liver [5]) of 2.4 %ID and a Drug uptake [6] of 0.0104 %ID. For the same compound, the Drug uptake [7] was 0.77 %ID, the Drug uptake (Mus musculus [8]) was 0.158 %ID and the Drug uptake (Kidney [9]) was 3.44 %ID. For the same compound, the Drug uptake (Liver [10]) was 7.1 %ID, the Drug uptake [11] was 0.075 %ID and the Drug uptake (Mus musculus [12]) was 0.014 %ID. For the same compound, the Drug uptake (Mus musculus [13]) was 0.02 %ID, the Drug uptake (Mus musculus [14]) was 0.176 %ID and the Drug uptake (Liver [15]) was 2.24 %ID. It also gave a Drug uptake (Liver [16]) of 1.04 %ID, a Drug uptake (Mus musculus [17]) of 0.066 %ID and a Drug uptake (Liver [18]) of 0.84 %ID. For the same compound, the Drug uptake (Kidney [19]) was 8.03 %ID, the Drug uptake (Liver [20]) was 0.48 %ID and the Drug uptake (Mus musculus [21]) was 0.0087 %ID. The Drug uptake (Kidney [22]) was 1.69 %ID, the Drug uptake (Liver [23]) was 0.94 %ID and the Drug uptake (Mus musculus [24]) was 0.084 %ID. The Drug uptake [25] was 0.026 %ID, the Drug uptake [26] was 0.0092 %ID and the Drug uptake (Kidney [27]) was 0.78 %ID. It also gave a Drug uptake (Mus musculus [28]) of 0.067 %ID, a Drug uptake [29] of 0.0021 %ID and a Drug uptake (Mus musculus [30]) of 0.015 %ID. The Drug uptake [31] was 0.48 %ID, the Drug uptake (Kidney [32]) was 1 %ID and the Drug uptake (Mus musculus [33]) was 0.03 %ID. The Drug uptake (Liver [34]) was 3.64 %ID.

Source: ChEMBL document CHEMBL3271970, “Radiopharmaceuticals. 16. Halogenated dopamine analogs. Synthesis and radiolabeling of 6-iododopamine and tissue distribution studies in animals” (J Med Chem, 1976)
